# Hits are enriched below; roughly 1.8% of the tested compounds scored in any of these assays.
# NPY Y1 blocker: blocks the human neuropeptide Y Y1 receptor. HEK293-CNG Y1 cells, membrane potential fluorescence; NPY at EC95, then isoproterenol. inhibition, % at 3.6 µM. hit rate 1% among 200,000. AID 1040;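 active = inhibition above the campaign mean inhibition of all tested compounds plus 3 SD, cut at about 20% in these data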;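 also: 0% = DMSO wells given NPY plus isoproterenol and 100% = isoproterenol alone without NPY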
# Target sequence (P25929 whole entry, looked up): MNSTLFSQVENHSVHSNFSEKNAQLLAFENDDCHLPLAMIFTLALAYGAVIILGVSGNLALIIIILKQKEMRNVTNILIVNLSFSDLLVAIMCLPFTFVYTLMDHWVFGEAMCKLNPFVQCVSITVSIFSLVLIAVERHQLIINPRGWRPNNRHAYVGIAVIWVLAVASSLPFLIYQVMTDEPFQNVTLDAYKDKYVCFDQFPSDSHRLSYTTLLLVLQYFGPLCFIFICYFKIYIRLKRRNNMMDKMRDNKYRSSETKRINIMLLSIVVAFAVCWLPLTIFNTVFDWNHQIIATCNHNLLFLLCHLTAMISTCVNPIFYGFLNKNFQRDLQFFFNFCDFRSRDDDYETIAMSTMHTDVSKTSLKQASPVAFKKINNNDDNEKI
#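 Material: HEK293 Y1/CNG channel cell line; also added: NPY (25 nM), isoproterenol (1 µM), Ro 20-1724 (25 µM); doses: one concentration, 3.6 µM, in 0.4% DMSO; schedule: compound incubation 1 h at room temperature, readout 45 min post-stimulation; technique: membrane potential fluorescence; measure: fluorescence ratio normalized to % inhibition between controls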
# NPY2 pot ag: human NPY-Y2 potentiation or agonism, primary screen; P49146; cells expressing NPY-Y2, potentiator/agonist read-out; activation, % at 3.6 µM; hit rate 0.45% among 220,000; AID 1359; in the data active = activation above about 27%;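 also: cells stimulated with NPY near EC25 plus isoproterenol at EC100; 0% = vehicle plus submaximal agonist and 100% = vehicle plus saturating agonist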
# Target sequence (P49146 whole entry, looked up): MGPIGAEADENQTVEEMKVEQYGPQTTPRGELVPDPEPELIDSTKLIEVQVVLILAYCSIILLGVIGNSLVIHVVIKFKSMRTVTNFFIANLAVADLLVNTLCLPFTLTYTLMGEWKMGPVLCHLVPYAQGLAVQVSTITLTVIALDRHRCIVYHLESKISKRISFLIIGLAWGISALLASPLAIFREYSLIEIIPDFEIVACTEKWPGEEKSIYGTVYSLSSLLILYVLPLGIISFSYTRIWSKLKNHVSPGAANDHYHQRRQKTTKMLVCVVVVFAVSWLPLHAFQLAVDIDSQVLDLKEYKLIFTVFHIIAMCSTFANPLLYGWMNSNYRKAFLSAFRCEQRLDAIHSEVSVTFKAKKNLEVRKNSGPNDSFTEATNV
# NPY-Y1 PAM-ag: human NPY-Y1 potentiation or agonism, primary screen | NPY-Y1 expressing cells, potentiator/agonist activation | hit rate 0.37% among 220,000 | AID 1304 | activation, % at 3.6 µM; in the data active = activation above about 33%, passing the limit was not always enough;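 also: cells stimulated with NPY at EC10 then isoproterenol at EC100; 0% = low agonist plus stimulus and 100% = saturating agonist plus stimulus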
# NPY-Y2 antag: NPY-Y2 (human) receptor antagonism; P49146; NPY-Y2 expressing cells, antagonist mode; inhibition, % at 2.7 µM; hit rate 0.99% among 140,000; AID 793; in the data active = inhibition above about 17%;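 also: 0% = vehicle with agonist challenge and 100% = reference antagonist with challenge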
# NPY-Y2 pot conf: confirmation of human NPY-Y2 receptor potentiators or agonists; shares compounds with NPY2 pot ag; cell-based NPY-Y2 potentiator/agonist assay; activation, % at 3.6 µM; hit rate 20% among 450; in the data active = activation above about 33%
# NPY-Y1 counter: potentiates or activates NPY-Y1, counter-screen for NPY-Y2 hits. AID 1651. Y1 HEK293-CNG cells, membrane potential fluorescence. shares compounds with NPY2 pot ag. activation, % at 3.6 µM. hit rate 20% among 450; in the data active = activation above about 45%;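 also: cells stimulated with submaximal NPY then isoproterenol with phosphodiesterase inhibitor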
# NPY-Y1 agonist 2: human NPY-Y1 agonism as NPY-Y2 potentiator counter-screen | activation, % at 3.6 µM | hit rate 37% among 450 | AID 1702 | HEK293 Y1-CNGC, membrane potential fluorescence | shares compounds with NPY2 pot ag;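 active = activation above the mean of DMSO-only control wells plus 3 SD, cut at about 18% in these data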;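 also: cells stimulated with 1 µM isoproterenol plus the PDE inhibitor Ro 20-1724; 0% = isoproterenol with DMSO and no NPY and 100% = 40 nM NPY; Y1 agonists lower the membrane potential dye signal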
# CNGC inh: cyclic nucleotide gated channel inhibition as counter-screen; HEK293-CNG parental, isoproterenol cAMP, membrane potential fluorescence; shares compounds with NPY2 pot ag; inhibition, % at 3.6 µM; AID 1703; hit rate 32% among 450;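 active = inhibition above the control-well mean plus 3 SD of those wells, cut at about 22% in these data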;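 also: 0% = DMSO with isoproterenol and 100% = DMSO without isoproterenol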
# NPY-Y2 ag 2: counter-screen for NPY-Y2 potentiators: agonists of human NPY-Y2; shares compounds with NPY2 pot ag; HEK293 Y2/CNGC cells, membrane potential fluorescence, agonist mode; activation, % at 3.6 µM; hit rate 56% among 450; AID 1710;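 active = activation above the mean of solvent-only control wells plus 3 SD, cut at about 10% in these data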;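 also: cells stimulated by isoproterenol with no NPY added so direct agonism is tested; 0% = DMSO with isoproterenol alone and 100% = NPY at EC100 plus isoproterenol; agonism lowers probe fluorescence through less cAMP and CNG channel opening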
# * hit, by the source's call; / = not tested or not shown.
SMILES,NPY Y1 blocker,NPY2 pot ag,NPY-Y1 PAM-ag,NPY-Y2 antag,NPY-Y2 pot conf,NPY-Y1 counter,NPY-Y1 agonist 2,CNGC inh,NPY-Y2 ag 2
C=CCc1ccccc1OCC(O)Cn1ccnc1C (stereo not given),3.2,19.6,12.0,6.0,/,/,/,/,/
COc1ccc(C)cc1N(C(=O)c1ccccc1F)c1nc2ccccc2s1,13.7,-10.1,-21.6,0.5,/,/,/,/,/
CCc1nc(NCC2CCCO2)c(C#N)c2c1COC(C)(C)C2 (stereo not given),5.4,-3.3,-32.8,1.8,/,/,/,/,/
COc1cc(C(=S)N2CCN(c3ccccc3Cl)CC2)cc(O)c1O,1.7,30.7*,16.4,/,0.5,7.6,-1.4,7.5,23.0*
CC(=O)Nc1ccc(NC(=O)C2CC(=O)N(c3ccccc3Cl)C2)cc1 (stereo not given),-5.2,-15.8,2.0,/,/,/,/,/,/
CCc1nc(NCC(C)C)c(C#N)c2c1COC(C)(C)C2,-2.0,38.0*,-7.8,-0.9,-5.8,-8.4,-25.9,-13.9,-13.2
COC(=O)CNC(=O)c1cccc(F)c1,-0.2,11.1,19.4,4.6,/,/,/,/,/
CCOC(=O)C1(Cc2ccccc2)CCN(Cc2ccc3cc(NC(C)=O)ccc3n2)CC1,-0.3,-24.1,8.1,/,/,/,/,/,/
CN1C/C(=N\S(=O)(=O)c2ccccc2)N(C)C1=O,10.0,101.2*,39.2,-1.5,-1.9,5.9,-1.4,1.4,-0.4
COc1ccc(NC(=S)N/N=C/c2cccn2Cc2ccc(F)cc2)cc1,1.6,41.5*,20.0,/,16.9,6.5,-1.8,2.0,5.1
COc1cc2nc(NCC3CCCO3)n3nc(-c4cccnc4)nc3c2cc1OC (stereo not given),2.8,64.8*,14.9,-2.4,-0.8,7.8,0.9,4.5,8.9
COc1ccc(-c2csc(NC(=O)c3ccccc3NS(=O)(=O)c3ccc(C)cc3)n2)cc1,-7.5,64.9*,36.4,0.8,30.6,-1.8,1.4,-4.3,24.8*
Cc1ccc(N2C(SCC(=O)O)=NC(=Nc3cccc(C)c3)C23CCCC3)cc1,2.1,70.3*,22.9,/,-2.7,-0.2,-10.4,0.4,-8.3
C/C(N)=C(/C#N)C(=O)CSc1cc(C)c2cc(C)cc(C)c2n1,0.3,-14.9,7.7,/,/,/,/,/,/
Cc1ccc(C2SCCN2C(=O)c2ccc([N+](=O)[O-])cc2)cc1 (stereo not given),5.9,7.9,2.3,4.4,/,/,/,/,/
COc1ccc(C2Nc3ccccc3C(=O)N2c2ccccc2)cc1CSc1ccccn1 (stereo not given),10.8,5.2,0.5,8.3,/,/,/,/,/
CCCOc1ccc(CCC(=O)N/N=C/c2ccco2)cc1,/,99.9*,8.3,/,2.0,3.0,-4.8,1.4,6.3
COC(=O)CN1C(=S)N(c2ccc(Cl)cc2)C(=O)C1CC(=O)Nc1ccc(F)cc1 (stereo not given),-8.0,30.1*,31.8,-4.0,32.8,57.6*,43.0*,46.4*,37.9*
O=C(Cn1nc(-c2ccccc2)ccc1=O)Nc1ccc(-n2cnnn2)cc1,/,19.5,22.4,/,/,/,/,/,/
COCCN=c1scc(-c2cc(OC)ccc2OC)n1/N=C/c1c[nH]c2ccccc12,-12.9,33.5*,43.1,-3.2,33.4*,48.7*,45.8*,37.3*,36.4*
Cc1nn(-c2ccccc2)c2sc(C(=O)NC3CC3)cc12,-0.3,45.0*,-5.7,0.3,-4.7,-3.2,4.2,0.8,-0.1
O=C(Cn1c(-c2cscn2)nc2ccccc21)Nc1ccc2ccccc2c1,-9.7,29.2*,43.7,-1.1,18.1,36.6,27.2*,31.6*,25.2*
COc1ccccc1CN1C(=O)c2ccccc2C1C(=O)NC1CCC(C)CC1 (stereo not given),12.0,-8.9,-11.1,/,/,/,/,/,/
Cc1ccc(N(CC(=O)N/N=C/c2ccc(OC3CSC3)cc2)S(=O)(=O)c2ccccc2)cc1,6.4,-14.4,-8.2,3.5,/,/,/,/,/
Cc1nn(CC(=O)OCC(=O)NC(C)c2ccccc2)c(C)c1[N+](=O)[O-] (stereo not given),5.4,91.5*,17.8,/,-7.6,-1.2,-7.4,-1.1,6.8
SMILES,NPY Y1 blocker,NPY2 pot ag,NPY-Y1 PAM-ag,NPY-Y2 antag,NPY-Y2 pot conf,NPY-Y1 counter,NPY-Y1 agonist 2,CNGC inh,NPY-Y2 ag 2
Cc1nn(Cc2ccc(Cl)cc2)c(C)c1NC(=O)CSc1n[nH]c(C)c1[N+](=O)[O-],-3.5,28.6*,8.9,0.7,13.3,16.1,15.6,19.4,26.5*
CC(C)(C)N(NC(=O)Nc1ccccc1)C(=O)c1ccccc1,-1.3,-7.0,2.7,0.7,/,/,/,/,/
COc1ccc(OC)c(S(=O)(=O)N2CCC(C(=O)Nc3ccccc3)CC2)c1,0.3,-3.9,-2.9,/,/,/,/,/,/
CCOc1ccccc1CNCCNCC(C)O (stereo not given),4.3,-7.9,-1.7,/,/,/,/,/,/
COc1ccc2nc(C)cc(Sc3nc4ccccc4s3)c2c1,/,-20.4,-24.1,/,/,/,/,/,/
Cc1nn(Cc2ccccc2Cl)c(C)c1C(=O)N1CCN(c2ccccc2)CC1,12.3,116.3*,7.0,6.4,0.7,-3.4,-3.0,-4.6,6.0
CCOC(=O)c1nn(-c2ccc(Cl)cc2)c2nnc(Cc3ccccc3)c(=O)n12,-1.1,-14.2,5.3,4.0,/,/,/,/,/
O=S(=O)(c1ccccc1)N1CCC(O)(CSc2ccc(Cl)cc2)CC1,8.8,33.8*,-14.4,3.2,-12.7,-56.2,11.9,-16.5,4.9
CCn1c(SCC(=O)NNC(=O)c2ccc(OC)cc2)nnc1-c1ccco1,-4.7,1.8,-4.3,/,/,/,/,/,/
c1ccc(CSc2nc3ncncc3[nH]2)cc1,/,47.9*,-7.5,/,1.9,-3.9,-0.8,7.2,19.2*
CNc1nc(N)c(C(=O)C23CC4CC(CC(C4)C2)C3)s1,-6.3,31.4*,26.5,/,11.4,17.4,14.5,11.8,1.5
O=C(Nc1ccc(S(=O)(=O)Nc2nccs2)cc1)c1cc(-c2ccccc2Cl)nc2ccccc12,-2.3,33.5*,9.9,4.6,13.9,16.9,5.7,7.9,9.9
COc1ccc(S(=O)(=O)n2nc(-c3cc(OC)c(OC)c(OC)c3)cc2N)cc1OC,-2.7,-1.9,-2.7,3.9,/,/,/,/,/
COc1ccc(-c2n[nH]c(C)c2-c2cnn(-c3ccccc3)c2)c(O)c1C,-1.6,-21.7,-7.9,2.2,/,/,/,/,/

# Compound activity from PubChem.
